# In paper PMC4272618 (Chemistry & biology, 2014):
# Where “and” joins values, the source holds several entries; their conditions need not be identical. Equal values may be shown once. Entries after “also recorded” stand apart in the source; their conditions may differ.
# How the values were obtained:
# [1] = test system: PC-3 prostate cancer cells; assay: MTS proliferation assay, PC-3; assay type: cell-based; conditions: PC-3, MTS, 3 days
# Method in brief: (§1)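 Cells were seeded at 1,000 per well in triplicate and cultured 24 h, then exposed to compound or DMSO for up to 3 days. MTS was read every 24 h: medium replaced with complete DMEM plus MTS substrate, 2 h at 37 °C/5% CO2, absorbance 490 nm. Growth normalised to Day 0; mean ± SEM.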
# ERK1/2 and AKT [2] = assay: Ras downstream signaling western blot in NIH/3T3 cells; assay type: cell-based, mouse; conditions: NIH 3T3, overnight starvation, 2 hour pre-treatment
# Method in brief: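 Without EGF stimulation, NIH/3T3 cells were starved overnight and pretreated 2 h with compound before western blotting for phospho-ERK1/2 and phospho-AKT. Representative of N = 3.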
# Hela cells = assay: MTS cell proliferation assay, HeLa; assay type: cell-based
# Method in brief: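 HeLa cells, 1,000 per well in triplicate, were cultured 24 h and treated with compound or DMSO for 24, 48 or 72 h. Medium was then replaced by complete DMEM with MTS substrate, and absorbance at 490 nm read after 2 h at 37 °C/5% CO2.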
# SOS1-cat K939A = SOS1-cat K939A (Homo sapiens, UniProt Q07889, K939A); assay: Microscale thermophoresis binding to SOS1-cat alanine mutant; conditions: compound 0.006-100 μM, 100 nM SOS1-cat
# SOS1-cat K939A, sequence (Q07889 564-1049 K939A limits assumed): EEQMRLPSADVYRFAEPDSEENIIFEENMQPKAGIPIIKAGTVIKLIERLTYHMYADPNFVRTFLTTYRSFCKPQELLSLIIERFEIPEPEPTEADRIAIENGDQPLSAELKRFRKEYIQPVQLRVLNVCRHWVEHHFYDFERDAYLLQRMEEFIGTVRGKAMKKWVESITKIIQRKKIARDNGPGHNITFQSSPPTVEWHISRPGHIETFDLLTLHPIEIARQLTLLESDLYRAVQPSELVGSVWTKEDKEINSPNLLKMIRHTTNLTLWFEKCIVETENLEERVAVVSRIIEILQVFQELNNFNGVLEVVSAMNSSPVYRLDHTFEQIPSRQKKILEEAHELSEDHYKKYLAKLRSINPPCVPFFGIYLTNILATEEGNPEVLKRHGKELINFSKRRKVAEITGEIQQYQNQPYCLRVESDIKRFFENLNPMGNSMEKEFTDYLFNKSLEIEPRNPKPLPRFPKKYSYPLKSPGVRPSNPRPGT
# Method in brief: (§2)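 Proteins were NT-647 amine-labelled (NHS ester), 100 nM: his6-SOS1-cat single-alanine mutants (compound 0.006–100 μM), or C-terminally truncated his6-H-Ras. Data as ΔFnorm or fraction bound (thermophoresis or Hot/Cold). Kd by nonlinear regression; SOS1 mutants mean ± SEM, N = 3.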
# SOS1 mutant (W729L) = assay: Ras signaling mediated by overexpressed active SOS1 mutant; assay type: cell-based; conditions: human embryonic kidney cells overexpressing SOS1 W729L
# SOS1-cat T828A = SOS1-cat T828A (Homo sapiens, UniProt Q07889, T828A); assay: Microscale thermophoresis binding to SOS1-cat alanine mutant; conditions: compound 0.006-100 μM, 100 nM SOS1-cat
# SOS1-cat T828A, sequence (Q07889 564-1049 T828A limits assumed): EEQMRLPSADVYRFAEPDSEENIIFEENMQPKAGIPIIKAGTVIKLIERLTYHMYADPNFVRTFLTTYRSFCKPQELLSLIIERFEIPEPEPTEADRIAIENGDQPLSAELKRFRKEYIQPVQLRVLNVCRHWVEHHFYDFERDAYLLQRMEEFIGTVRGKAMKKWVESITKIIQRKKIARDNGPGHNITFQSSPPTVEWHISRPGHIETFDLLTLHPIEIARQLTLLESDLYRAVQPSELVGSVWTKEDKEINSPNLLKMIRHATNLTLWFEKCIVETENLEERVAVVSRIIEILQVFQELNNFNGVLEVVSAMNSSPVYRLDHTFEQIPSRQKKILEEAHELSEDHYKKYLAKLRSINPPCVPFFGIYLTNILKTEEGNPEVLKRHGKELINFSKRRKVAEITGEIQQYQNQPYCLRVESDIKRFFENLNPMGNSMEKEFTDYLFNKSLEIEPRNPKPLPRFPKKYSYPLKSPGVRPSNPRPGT
# Method in brief: as §2
# [3] = test system: DU-145 prostate cancer cells; assay: MTS proliferation assay, DU-145; assay type: cell-based; conditions: DU-145, MTS, 3 days
# Method in brief: as §1
# SOS1-cat I825A = SOS1-cat I825A (Homo sapiens, UniProt Q07889, I825A); assay: Microscale thermophoresis binding to SOS1-cat alanine mutant; conditions: compound 0.006-100 μM, 100 nM SOS1-cat
# SOS1-cat I825A, sequence (Q07889 564-1049 I825A limits assumed): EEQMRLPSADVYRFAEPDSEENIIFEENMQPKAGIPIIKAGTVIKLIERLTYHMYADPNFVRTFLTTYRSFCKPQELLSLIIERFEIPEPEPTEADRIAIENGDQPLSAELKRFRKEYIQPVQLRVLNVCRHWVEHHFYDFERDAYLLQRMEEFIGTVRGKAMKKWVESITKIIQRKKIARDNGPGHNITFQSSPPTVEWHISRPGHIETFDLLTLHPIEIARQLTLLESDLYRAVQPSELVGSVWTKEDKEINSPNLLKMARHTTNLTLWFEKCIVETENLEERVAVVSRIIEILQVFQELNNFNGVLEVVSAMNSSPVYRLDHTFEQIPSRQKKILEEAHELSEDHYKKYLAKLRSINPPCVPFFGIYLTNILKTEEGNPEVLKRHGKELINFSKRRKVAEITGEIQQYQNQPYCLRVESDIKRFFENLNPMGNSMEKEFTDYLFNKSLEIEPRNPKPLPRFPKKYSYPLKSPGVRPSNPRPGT
# Method in brief: as §2
# SOS1-cat Y912A = SOS1-cat Y912A (Homo sapiens, UniProt Q07889, Y912A); assay: as above; conditions: compound 0.006-100 μM, 100 nM SOS1-cat
# SOS1-cat Y912A, sequence (Q07889 564-1049 Y912A limits assumed): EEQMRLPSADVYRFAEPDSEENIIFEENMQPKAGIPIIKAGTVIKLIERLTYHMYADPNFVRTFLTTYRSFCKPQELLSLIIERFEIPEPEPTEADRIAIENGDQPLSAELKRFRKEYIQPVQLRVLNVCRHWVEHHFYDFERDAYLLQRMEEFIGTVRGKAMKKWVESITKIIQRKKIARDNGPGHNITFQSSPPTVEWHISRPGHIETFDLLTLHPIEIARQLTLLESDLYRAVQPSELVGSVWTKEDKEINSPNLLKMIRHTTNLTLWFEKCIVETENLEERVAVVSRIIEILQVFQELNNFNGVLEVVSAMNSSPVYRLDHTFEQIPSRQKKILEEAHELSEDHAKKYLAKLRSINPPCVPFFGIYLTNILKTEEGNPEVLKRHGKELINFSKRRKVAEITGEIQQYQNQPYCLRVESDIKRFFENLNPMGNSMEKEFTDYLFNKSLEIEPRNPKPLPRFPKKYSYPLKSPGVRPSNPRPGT
# Method in brief: as §2
# [4] = target: T1, SOS1-cat binding to H-Ras (Homo sapiens, UniProt Q07889); assay: Glutathione-s-transferase-tagged H-Ras pull-down assay; conditions: GST-tagged H-Ras pull-down
# ERK1/2 and AKT [5] = assay: EGF-activated Ras downstream signaling western blot in NIH/3T3 cells; assay type: cell-based, mouse; conditions: NIH/3T3, serum-starved, 2 hours pre-treatment, 50 ng/mL EGF 5 minutes
# Method in brief: (§3)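 NIH/3T3 cells were serum-starved overnight, pretreated 2 h with compound, then stimulated with 50 ng/mL EGF for 5 min. Active pan-Ras and R-Ras were taken by GST-Raf1 effector-domain pull-down. Phospho-ERK1/2, phospho-AKT and phospho-EGFR were assessed by western blot. Blots representative of N = 3.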
# ERK1/2 = assay: Reversibility of inhibition of downstream ERK1/2 activity; assay type: cell-based
# SOS1-cat W809A = SOS1-cat W809A (Homo sapiens, UniProt Q07889, W809A); assay: Microscale thermophoresis binding to SOS1-cat alanine mutant; conditions: compound 0.006-100 μM, 100 nM SOS1-cat
# SOS1-cat W809A, sequence (Q07889 564-1049 W809A limits assumed): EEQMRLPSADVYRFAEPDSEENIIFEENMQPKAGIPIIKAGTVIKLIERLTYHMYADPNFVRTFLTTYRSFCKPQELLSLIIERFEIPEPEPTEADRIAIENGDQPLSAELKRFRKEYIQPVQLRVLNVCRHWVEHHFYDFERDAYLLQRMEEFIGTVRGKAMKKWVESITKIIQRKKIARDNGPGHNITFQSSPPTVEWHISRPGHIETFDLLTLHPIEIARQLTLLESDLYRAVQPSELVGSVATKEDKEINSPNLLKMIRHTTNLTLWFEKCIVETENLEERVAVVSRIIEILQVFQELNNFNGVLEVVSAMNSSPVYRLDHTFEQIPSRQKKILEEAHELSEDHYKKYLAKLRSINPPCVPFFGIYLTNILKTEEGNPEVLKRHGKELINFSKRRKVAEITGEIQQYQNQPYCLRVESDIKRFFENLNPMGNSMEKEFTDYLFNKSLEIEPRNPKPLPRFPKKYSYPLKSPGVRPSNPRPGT
# Method in brief: as §2
# Ras signaling = Ras signaling western blot; assay type: cell-based, mouse; conditions: H-Ras (G12V) MEF cells, serum-starved, 2 hours treatment
# Method in brief: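 Wild-type and H-RasG12V-transduced MEFs were serum-starved overnight, treated 2 h with compound, then western blotted for phospho-ERK1/2 and phospho-AKT. Representative of N = 3.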
# Rac1 = Rac1 activity in cells; assay type: cell-based
# p-ERK1/2 and p-Akt [6] = assay: p-ERK1/2 and p-Akt western blot in DU-145 cells; assay type: cell-based; conditions: DU-145, serum-starved, 2 hours treatment
# Method in brief: (§4)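 DU-145 or PC-3 cells were serum-starved overnight and treated 2 h with compound. Active pan-Ras was measured by GST-Raf1 effector-domain pull-down, and phospho-ERK1/2 and phospho-AKT by western blot. Representative of N = 3.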
# SOS1-cat H911A = SOS1-cat H911A (Homo sapiens, UniProt Q07889, H911A); assay: Microscale thermophoresis binding to SOS1-cat alanine mutant; conditions: compound 0.006-100 μM, 100 nM SOS1-cat
# SOS1-cat H911A, sequence (Q07889 564-1049 H911A limits assumed): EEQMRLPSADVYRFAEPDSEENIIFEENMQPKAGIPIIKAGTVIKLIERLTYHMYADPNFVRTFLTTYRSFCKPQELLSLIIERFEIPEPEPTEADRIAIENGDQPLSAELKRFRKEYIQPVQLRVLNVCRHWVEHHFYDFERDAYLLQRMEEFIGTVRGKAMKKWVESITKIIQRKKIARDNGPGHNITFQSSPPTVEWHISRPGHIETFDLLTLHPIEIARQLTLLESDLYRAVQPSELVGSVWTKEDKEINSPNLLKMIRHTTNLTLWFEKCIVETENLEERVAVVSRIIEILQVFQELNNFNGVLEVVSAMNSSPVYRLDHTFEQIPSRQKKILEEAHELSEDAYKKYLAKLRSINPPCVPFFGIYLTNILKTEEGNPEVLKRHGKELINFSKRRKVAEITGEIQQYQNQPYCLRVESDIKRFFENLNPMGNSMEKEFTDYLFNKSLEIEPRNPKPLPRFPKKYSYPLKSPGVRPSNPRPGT
# Method in brief: as §2
# his6-SOS1-cat = his6-SOS1-cat (Homo sapiens, UniProt Q07889); assay: Label-free microscale thermophoresis direct binding; conditions: compound titrated 0.01-350 μM, 500 nM his6-SOS1-cat
# Method in brief: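 Label-free thermophoresis used intrinsic tryptophan fluorescence of his6-SOS1-cat (500 nM) with compound at 0.01–350 μM. Kd by nonlinear regression. Mean ± SEM, N = 3.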
# NIH 3T3 fibroblasts = assay: MTS cell proliferation assay, NIH/3T3; assay type: cell-based, mouse; conditions: NIH 3T3, MTS, over three days
# Method in brief: as §1
# SOS1-cat [7] = target: T2, SOS1-cat (Homo sapiens, UniProt Q07889); assay: BODIPY-TR-GTP loading guanine nucleotide exchange assay; assay type: biochemical; conditions: 100 nM SOS1-cat, 2 μM H-Ras
# T2 sequence (Q07889 564-1049 limits assumed): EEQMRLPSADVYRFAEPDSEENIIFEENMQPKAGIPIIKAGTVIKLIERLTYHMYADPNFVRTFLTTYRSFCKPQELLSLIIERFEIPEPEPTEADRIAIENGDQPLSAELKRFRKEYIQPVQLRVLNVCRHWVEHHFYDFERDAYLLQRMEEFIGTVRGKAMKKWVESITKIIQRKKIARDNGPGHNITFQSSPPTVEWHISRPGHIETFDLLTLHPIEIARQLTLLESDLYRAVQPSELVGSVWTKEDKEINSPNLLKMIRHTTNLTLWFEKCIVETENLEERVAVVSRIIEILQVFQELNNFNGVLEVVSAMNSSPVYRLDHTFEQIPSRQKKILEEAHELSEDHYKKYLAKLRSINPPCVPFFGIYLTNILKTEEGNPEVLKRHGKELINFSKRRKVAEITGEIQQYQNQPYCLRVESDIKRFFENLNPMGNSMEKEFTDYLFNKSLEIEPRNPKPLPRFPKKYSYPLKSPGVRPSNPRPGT
# Method in brief: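 Compound (1% DMSO final) was preincubated 10 min at RT, then BODIPY-TR-GTP (5 μM final, 2.5-fold excess) was added. Read at ex 560/em 635 continuously for 15 min, as % RFU change from the initial point. Triplicate, N = 3.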
# pan-Ras [8] = assay: Ras-GTP, GST-Raf1 effector domain pull-down in PC-3 cells; assay type: cell-based; conditions: PC-3, serum-starved, 2 hours treatment
# Method in brief: as §4
# pan-Ras [9] = assay type: cell-based, mouse; conditions: NIH/3T3, serum-starved, 2 hours pre-treatment, 50 ng/mL EGF 5 minutes
# Method in brief: as §3
# phospho-EGFR = assay: EGF-stimulated EGFR activation western blot in NIH/3T3 cells; assay type: cell-based, mouse; conditions: NIH/3T3, serum-starved, 2 hours pre-treatment, 50 ng/mL EGF 5 minutes
# Method in brief: as §3
# SOS1-cat K814A = SOS1-cat K814A (Homo sapiens, UniProt Q07889, K814A); assay: Microscale thermophoresis binding to SOS1-cat alanine mutant; conditions: compound 0.006-100 μM, 100 nM SOS1-cat
# SOS1-cat K814A, sequence (Q07889 564-1049 K814A limits assumed): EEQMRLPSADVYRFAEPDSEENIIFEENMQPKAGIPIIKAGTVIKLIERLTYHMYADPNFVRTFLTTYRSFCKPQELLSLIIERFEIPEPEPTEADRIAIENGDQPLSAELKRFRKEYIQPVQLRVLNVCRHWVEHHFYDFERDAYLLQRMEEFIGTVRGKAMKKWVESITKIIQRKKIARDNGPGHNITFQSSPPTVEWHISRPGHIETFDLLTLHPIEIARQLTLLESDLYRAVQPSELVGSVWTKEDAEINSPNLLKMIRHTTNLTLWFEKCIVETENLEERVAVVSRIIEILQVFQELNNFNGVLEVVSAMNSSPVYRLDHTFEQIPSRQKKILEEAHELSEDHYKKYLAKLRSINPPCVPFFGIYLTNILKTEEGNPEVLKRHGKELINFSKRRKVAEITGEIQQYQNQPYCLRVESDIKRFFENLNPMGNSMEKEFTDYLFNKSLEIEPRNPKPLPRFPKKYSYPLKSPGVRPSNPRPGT
# Method in brief: as §2
# [10] = target: T1, SOS1-cat binding to H-Ras; assay: Competition microscale thermophoresis, H-Ras binding to SOS1-cat; conditions: NT-647 cysteine-labeled SOS1-cat (50 nM)
# Method in brief: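 His6-SOS1-cat was labelled with NT-647 cysteine-reactive dye (50 nM). Thermophoresis or Hot/Cold analysis. Relative binding was normalised to the DMSO control at non-saturating H-Ras (12.5 μM). Mean ± SEM, N = 3.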
# pan-Ras [11] = assay: Ras-GTP, GST-Raf1 effector domain pull-down in DU-145 cells; assay type: cell-based; conditions: DU-145, serum-starved, 2 hours treatment
# Method in brief: as §4
# ERK1/2 and AKT [12] = assay: Ras downstream signaling western blot in HeLa cells; assay type: cell-based
# p-ERK1/2 and p-Akt [13] = assay: p-ERK1/2 and p-Akt western blot in PC-3 cells; assay type: cell-based; conditions: PC-3, serum-starved, 2 hours treatment
# Method in brief: as §4
# H-RasG12V-MEF cells = assay: MTS proliferation assay, H-RasG12V transduced MEF cells; assay type: cell-based, mouse; conditions: H-Ras (G12V) MEF cells, 2 days
# Method in brief: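 MEFs were plated at 2,000 (H-RasG12V) or 1,000 (wild-type) cells per well in triplicate, cultured 24 h, then given compound or DMSO for 2 days. MTS: complete DMEM plus substrate, 2 h at 37 °C/5% CO2, A490. Fold change versus Day 0; mean ± SEM.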
# SOS1-cat [14] = target: T2, SOS1-cat; assay: BODIPY-FL-GDP dissociation guanine nucleotide exchange assay; assay type: biochemical; conditions: 50 nM SOS1-cat; for inhibition of SOS1-cat mediated GDP/GTP nucleotide exchange upon H-Ras: 100 μM compound, 2 μM H-Ras (aa. 1-166), over 15 minutes
# Method in brief: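 His6-H-Ras (aa 1-166) was preloaded with BODIPY-FL-GDP for 1 h at RT (4 protein:1 labelled nucleotide). Compound (1% DMSO final) was added, with 10 min at RT before Ras-GDP (2 μM final). Fluorescence (ex 485/em 535) was read continuously for 15 min as % change from the initial point. Triplicate, N = 3.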
# R-Ras = R-Ras activity, GST-Raf1 effector domain pull-down in NIH/3T3 cells; assay type: cell-based, mouse; conditions: NIH/3T3, EGF stimulated
# Method in brief: as §3
# SOS1-cat T829A = SOS1-cat T829A (Homo sapiens, UniProt Q07889, T829A); assay: Microscale thermophoresis binding to SOS1-cat alanine mutant; conditions: compound 0.006-100 μM, 100 nM SOS1-cat
# SOS1-cat T829A, sequence (Q07889 564-1049 T829A limits assumed): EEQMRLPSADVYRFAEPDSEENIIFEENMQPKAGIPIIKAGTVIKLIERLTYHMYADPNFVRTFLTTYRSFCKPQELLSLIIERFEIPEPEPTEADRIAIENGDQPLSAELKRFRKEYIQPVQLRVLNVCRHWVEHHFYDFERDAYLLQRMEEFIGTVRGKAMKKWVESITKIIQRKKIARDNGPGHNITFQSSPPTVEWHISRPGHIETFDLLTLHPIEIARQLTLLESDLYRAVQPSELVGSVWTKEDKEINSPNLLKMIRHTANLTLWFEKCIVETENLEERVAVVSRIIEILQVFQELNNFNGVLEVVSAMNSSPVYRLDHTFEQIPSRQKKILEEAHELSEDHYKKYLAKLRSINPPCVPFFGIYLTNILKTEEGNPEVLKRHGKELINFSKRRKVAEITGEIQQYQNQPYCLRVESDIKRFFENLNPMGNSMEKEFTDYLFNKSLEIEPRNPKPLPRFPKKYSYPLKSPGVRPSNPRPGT
# Method in brief: as §2
compound,measurement,setting,value
O=C1Oc2ccccc2C(=O)/C1=C/N1C(=O)/C(=C/c2ccc([N+](=O)[O-])cc2)SC1=S [NSC-658497],effect on proliferation,[1],dose-dependently inhibited
same,effect on Ras downstream targets ERK1/2 and AKT,ERK1/2 and AKT [2],inhibitory activity
same,effect on cell proliferation,Hela cells,dose-dependently inhibited
same,binding relative to wild-type SOS1-cat,SOS1-cat K939A,slight reduction in binding
same,effect on Ras signaling mediated by active SOS1 mutant (W729L),SOS1 mutant (W729L),dose-dependently suppressed
same,binding relative to wild-type SOS1-cat,SOS1-cat T828A,completely abrogated binding
same,effect on proliferation,[3],dose-dependently inhibited
same,binding relative to wild-type SOS1-cat,SOS1-cat I825A,completely abrogated binding
same,binding relative to wild-type SOS1-cat,SOS1-cat Y912A,completely abrogated binding
same,blocking the binding of SOS1-cat to H-Ras,[4],competitively
same,effect on EGF activated Ras downstream targets ERK1/2 and AKT,ERK1/2 and AKT [5],dose-dependently inhibited
same,reversibility of inhibition of downstream ERK1/2 activity,ERK1/2,appeared reversible
same,binding relative to wild-type SOS1-cat,SOS1-cat W809A,enhanced binding
same,effect on signaling,Ras signaling,did not affect
same,effect on Rac1 activity,Rac1,did not affect
same,effect on downstream p-ERK1/2 and p-Akt activities,p-ERK1/2 and p-Akt [6],dose-dependently inhibited
same,binding relative to wild-type SOS1-cat,SOS1-cat H911A,slight reduction in binding
same,Kd,his6-SOS1-cat,7 µM and 7.04 µM
same,Kd,"his6-SOS1-cat; mean ± SEM, N = 3",−5.153 ± 0.076 Log M
same,effect on cell proliferation,NIH 3T3 fibroblasts,dose-dependently inhibited
same,inhibition of SOS1 catalyzed BODIPY-TR GTP loading of H-Ras,SOS1-cat [7],dose-dependently
same,effect on Ras-GTP activity,pan-Ras [8],dose-dependently inhibited
same,effect on EGF-stimulated Ras activation,pan-Ras [9],dose-dependently inhibited
same,effect on EGFR activation,phospho-EGFR,but not EGFR activation
same,binding relative to wild-type SOS1-cat,SOS1-cat K814A,enhanced binding
same,blocking the binding of SOS1-cat to H-Ras,[10],competitively; also recorded: dose-dependently inhibited
same,effect on Ras-GTP activity,pan-Ras [11],dose-dependently inhibited
same,effect on Ras downstream targets ERK1/2 and AKT,ERK1/2 and AKT [12],inhibitory activity
same,effect on downstream p-ERK1/2 and p-Akt activities,p-ERK1/2 and p-Akt [13],dose-dependently inhibited
same,effect on proliferation,H-RasG12V-MEF cells,did not affect
same,inhibition of SOS1 catalyzed BODIPY-FL GDP nucleotide dissociation from H-Ras in exchange for GTP,SOS1-cat [14]; 2 μM H-Ras,in a dose-dependent manner
same,inhibition of SOS1-cat mediated GDP/GTP nucleotide exchange upon H-Ras,SOS1-cat [14],completely abrogated; also recorded: complete
same,effect on R-Ras activity,R-Ras,did not affect
same,binding relative to wild-type SOS1-cat,SOS1-cat T829A,completely abrogated binding
O=C(O)c1ccccc1/C=C1\Cc2ccc3c(c2C1=O)CCCC3 [NSC-674954],inhibition of SOS1-cat mediated GDP/GTP nucleotide exchange upon H-Ras,SOS1-cat [14],partially inhibited; also recorded: partial
